Measured values as given in ChEMBL document CHEMBL5029150, “Controlling Intramolecular Interactions in the Design of Selective, High-Affinity Ligands for the CREBBP Bromodomain” (J Med Chem, 2021).
Calls of active or inactive are those of the source.

Tests used:
Conditions in all cases: dose microM <=1
[1] = target: Bromodomain-containing protein 4 (Homo sapiens, UniProt O60885); assay: Binding affinity to human BRD4 bromodomain 1 assessed as dissociation constant up to 1 uM by BROMOscan assay
Method in brief: (§1)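 BROMOscan competition binding panel of 12 phylogenetically diverse bromodomains, including the CREBBP and EP300 bromodomains.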

[2] = target: T1, Bromodomain-containing protein 9 (Homo sapiens) (UniProt Q9H8M2); assay: Binding affinity to human BRD9 assessed as dissociation constant up to 1 uM by BROMOscan assay; method in brief: as §1
T1 sequence (whole entry): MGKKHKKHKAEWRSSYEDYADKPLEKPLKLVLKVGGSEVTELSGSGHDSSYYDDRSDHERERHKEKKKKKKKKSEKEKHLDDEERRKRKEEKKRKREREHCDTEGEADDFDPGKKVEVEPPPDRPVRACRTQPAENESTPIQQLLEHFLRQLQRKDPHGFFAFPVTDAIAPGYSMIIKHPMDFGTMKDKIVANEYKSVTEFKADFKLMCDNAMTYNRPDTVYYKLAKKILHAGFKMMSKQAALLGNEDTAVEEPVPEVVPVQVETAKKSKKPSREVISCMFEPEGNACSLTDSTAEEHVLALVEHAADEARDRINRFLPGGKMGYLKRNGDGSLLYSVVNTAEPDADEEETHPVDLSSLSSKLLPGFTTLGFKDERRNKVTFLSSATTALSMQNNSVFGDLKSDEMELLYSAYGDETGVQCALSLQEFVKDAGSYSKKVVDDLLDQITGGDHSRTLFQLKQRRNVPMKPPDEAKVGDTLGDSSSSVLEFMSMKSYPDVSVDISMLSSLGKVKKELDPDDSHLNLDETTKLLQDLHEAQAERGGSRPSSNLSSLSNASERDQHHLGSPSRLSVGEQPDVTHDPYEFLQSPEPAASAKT

Peregrin (Homo sapiens) = target: T2, Peregrin (Homo sapiens) (UniProt P55201); assay: Binding affinity to human BRPF1 assessed as dissociation constant up to 1 uM by BROMOscan assay; method in brief: as §1
T2 sequence (whole entry): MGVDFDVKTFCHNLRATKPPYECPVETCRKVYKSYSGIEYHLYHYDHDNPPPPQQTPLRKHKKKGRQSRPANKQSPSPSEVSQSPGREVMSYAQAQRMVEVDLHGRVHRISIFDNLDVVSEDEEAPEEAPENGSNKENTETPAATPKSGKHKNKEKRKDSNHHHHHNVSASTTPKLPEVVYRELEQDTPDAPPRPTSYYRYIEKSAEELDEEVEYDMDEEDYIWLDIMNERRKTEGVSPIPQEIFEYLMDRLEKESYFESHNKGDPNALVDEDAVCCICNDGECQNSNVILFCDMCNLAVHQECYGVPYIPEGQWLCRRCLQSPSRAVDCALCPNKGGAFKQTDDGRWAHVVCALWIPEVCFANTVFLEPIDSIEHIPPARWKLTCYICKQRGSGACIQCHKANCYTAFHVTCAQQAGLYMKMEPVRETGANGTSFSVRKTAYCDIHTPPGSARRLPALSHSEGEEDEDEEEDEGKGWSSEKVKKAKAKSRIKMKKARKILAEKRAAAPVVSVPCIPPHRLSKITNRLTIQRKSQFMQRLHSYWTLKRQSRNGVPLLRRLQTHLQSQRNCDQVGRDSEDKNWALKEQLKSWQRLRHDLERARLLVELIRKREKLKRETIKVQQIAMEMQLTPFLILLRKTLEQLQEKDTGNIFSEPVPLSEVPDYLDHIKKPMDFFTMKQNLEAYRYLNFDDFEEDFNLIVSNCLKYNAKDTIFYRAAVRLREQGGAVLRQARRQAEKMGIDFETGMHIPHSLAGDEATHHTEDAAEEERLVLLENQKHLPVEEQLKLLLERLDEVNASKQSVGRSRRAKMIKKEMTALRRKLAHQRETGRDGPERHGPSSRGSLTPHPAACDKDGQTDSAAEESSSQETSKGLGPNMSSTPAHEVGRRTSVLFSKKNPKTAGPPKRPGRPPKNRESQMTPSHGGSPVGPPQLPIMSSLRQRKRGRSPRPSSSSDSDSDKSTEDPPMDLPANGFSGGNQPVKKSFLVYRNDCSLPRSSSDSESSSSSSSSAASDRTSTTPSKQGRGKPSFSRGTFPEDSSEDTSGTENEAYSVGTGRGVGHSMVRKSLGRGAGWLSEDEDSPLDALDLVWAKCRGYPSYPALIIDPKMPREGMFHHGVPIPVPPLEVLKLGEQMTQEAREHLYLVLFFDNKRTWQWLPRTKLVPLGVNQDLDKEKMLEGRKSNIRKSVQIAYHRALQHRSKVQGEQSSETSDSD

[3] = target: T3, Transcription intermediary factor 1-alpha (Homo sapiens) (UniProt O15164); assay: Binding affinity to human TRIM24 assessed as dissociation constant up to 1 uM by BROMOscan assay; method in brief: as §1
T3 sequence (whole entry): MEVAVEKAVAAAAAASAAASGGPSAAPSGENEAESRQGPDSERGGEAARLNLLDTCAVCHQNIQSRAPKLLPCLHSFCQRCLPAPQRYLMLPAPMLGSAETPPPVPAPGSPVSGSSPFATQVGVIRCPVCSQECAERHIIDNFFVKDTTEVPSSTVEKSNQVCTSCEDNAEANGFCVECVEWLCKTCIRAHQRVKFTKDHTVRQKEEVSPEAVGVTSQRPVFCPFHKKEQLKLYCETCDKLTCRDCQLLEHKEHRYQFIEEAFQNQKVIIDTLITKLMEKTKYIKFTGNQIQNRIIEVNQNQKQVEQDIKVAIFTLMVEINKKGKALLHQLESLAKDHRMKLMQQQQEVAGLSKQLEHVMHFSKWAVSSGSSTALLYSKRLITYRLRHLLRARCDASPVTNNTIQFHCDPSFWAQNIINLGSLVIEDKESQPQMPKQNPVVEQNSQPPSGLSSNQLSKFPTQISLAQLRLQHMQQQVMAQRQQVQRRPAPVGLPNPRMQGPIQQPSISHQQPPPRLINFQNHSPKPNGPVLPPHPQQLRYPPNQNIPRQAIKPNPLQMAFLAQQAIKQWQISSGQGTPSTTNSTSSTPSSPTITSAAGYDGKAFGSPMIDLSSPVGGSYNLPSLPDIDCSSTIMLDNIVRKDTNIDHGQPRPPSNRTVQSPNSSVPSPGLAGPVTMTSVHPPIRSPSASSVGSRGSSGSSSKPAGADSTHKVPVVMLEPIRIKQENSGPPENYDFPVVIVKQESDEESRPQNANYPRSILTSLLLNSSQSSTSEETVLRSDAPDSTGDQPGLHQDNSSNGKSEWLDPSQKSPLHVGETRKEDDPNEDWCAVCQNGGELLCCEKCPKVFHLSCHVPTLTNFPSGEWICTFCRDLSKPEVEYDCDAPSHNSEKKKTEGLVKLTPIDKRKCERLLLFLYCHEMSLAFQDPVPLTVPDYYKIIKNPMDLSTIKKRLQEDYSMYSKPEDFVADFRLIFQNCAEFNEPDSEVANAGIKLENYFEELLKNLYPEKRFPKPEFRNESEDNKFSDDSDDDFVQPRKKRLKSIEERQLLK

Measured: Activity

COc1ccc2c(c1)N(CCC/C=C/c1cccc3c1N[C@@H](C)CC(=O)N3)CCC2
inactive: all assays above

COc1ccc2c(c1)N(CCC/C=C/c1cccc3c1N[C@H](C)CC(=O)N3)CCC2
inactive: all assays above
